pIC50: −log10 of the molar value. Calls of active or inactive are those of the source. The calls are words filed in the database; no cut-off is given here.
How the values were obtained:
[1] = (§1) Cytotoxicity against MRC5 cells; type: cell-based, Homo sapiens; conditions: human, MRC5 cells
[2] = test system: Human betaherpesvirus 5; assay: Antiviral activity against HCMV in MRC5 cells by plaque reduction assay; type: functional, organism-based; conditions: Human betaherpesvirus 5, MRC5
How it was run: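 HCMV plaque yield reduction assay in MRC-5 cells. IC50 is the 50% inhibitory concentration. Values are means of three experiments.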

[3] = Selectivity index, ratio of CC50 for MRC5 cells to IC50 for HCMV; type: functional
How it was run: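 Ratio of CC50 (50% cytotoxic concentration in MRC-5 cells) to IC50 from the HCMV plaque yield reduction assay in MRC-5 cells. Values are means of three experiments.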

[4] = test system: MRC5; assay: as §1; type: cell-based, Homo sapiens; conditions: Homo sapiens, MRC5
[5] = test system: Human betaherpesvirus 5; assay: Inhibition of HCMV proliferation in MRC5 cells after 54 hrs post-infection at 10 uM by plaque assay; type: functional, organism-based
How it was run: (§2)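 Time-of-addition: MRC-5 cultures were infected at 0.5 PFU/cell, and compound (10 µM) was added at set times from 0 to 120 h post-infection. Virus titre was measured by plaque assay at 168 h post-infection and expressed as percent of control plaque numbers. Values are means of duplicate assays.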

[6] = test system: Human betaherpesvirus 5; assay: Inhibition of HCMV proliferation in MRC5 cells after 24 hrs post-infection at 10 uM by plaque assay; type: functional, organism-based; how it was run: as §2
[7] = test system: Human betaherpesvirus 5; assay: Inhibition of HCMV adsorption to MRC5 cells at 0.2 to 2 uM by infectious centre assay; type: functional, organism-based
How it was run: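 Infectious centre assay for adsorption: HCMV (1 PFU/cell), MRC-5 cell suspension (1 · 10^5 cells/mL) and compound (final 0.2, 0.5, 1, 2) were chilled on ice 2 h, then mixed and held 1 h at 4 C. Cells were washed with ice-cold PBS to remove unbound virus and compound. Pellets were diluted 100- or 1000-fold and plated onto MRC-5 monolayers for plaque counting.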

[8] = test system: Human betaherpesvirus 5; assay: Inhibition of HCMV penetration to MRC5 cells at 0.2 to 2 uM; type: functional, organism-based
How it was run: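 HCMV (about 100 PFU/well) was bound to pre-chilled MRC-5 monolayers for 1 h at 4 C, then washed three times with ice-cold PBS. Cells were shifted to 37 C in medium with compound (final 0.2, 0.5, 1 or 2). At 0, 0.5, 1, 2, 3, 6 and 10 h, unpenetrated virus was inactivated with 40 mM citrate buffer pH 3.0 for 1 min. Plaques were counted under 0.5% methylcellulose overlay.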

Compound	CC50 [1] [µM]	pIC50 [2]	Ratio CC50/IC50 [3]	pIC50 [4]	Activity [5]	Activity [6]	Activity [7]	Activity [8]
COc1cc(OC)c2c(c1)OC(c1ccc(OC)c(OC)c1)C(OC)C2 (stereo not given)	68	4.77	4					
COc1ccc(C2CC(=O)c3c(OC)cc(O)cc3O2)cc1 (stereo not given)	12	4.04	0.13					
Nc1nc2c(ncn2COC(CO)CO)c(=O)[nH]1 [GANCICLOVIR]		6.04	1100	3.01				
COc1ccc2c(c1OC)C(C(Cl)(Cl)Cl)N1CCc3cc4c(cc3C1=C2)OCO4 (stereo not given)	8.4	6.28	16					
COc1ccc2c(c1OC)CN1CCc3cc4c(cc3[C@@H]1C2)OCO4 [CANADINE]	125	4.92	10					
COc1ccc(Cc2nccc3cc(OC)c(OC)cc23)cc1OC.Cl [PAPAVERINE HYDROCHLORIDE]	610	4.68	29					
COc1cc(C[C@H]2C(=O)OC[C@@H]2Cc2ccc(OC)c(OC)c2)ccc1O [ARCTIGENIN]	76	5.68	36					
COc1ccc(C[C@H]2COC(=O)[C@@H]2Cc2ccc(O[C@@H]3O[C@H](CO)[C@@H](O)[C@H](O)[C@H]3O)c(OC)c2)cc1OC [ARCTIIN]	240	4.80	15					
COc1ccc2cc3[n+](cc2c1OC)CCc1cc2c(cc1-3)OCO2.[Cl-] [BERBERINE CHLORIDE]	74	6.17	110		Active	Active	inactive	inactive
COc1ccc2c(c1OC)CN1CCc3cc4c(cc3C1=C2)OCO4 [DIHYDROBERBERINE]	155	4.03	1.7					
COc1ccc2c(c1OC)C(C#N)N1CCc3cc4c(cc3C1=C2)OCO4 (stereo not given)		6.06	18	4.80				
COc1cc(OC)c2c(c1)OC(c1ccc(OC)c(OC)c1)C(O)C2 (stereo not given)	190	< 3.70	<1					

— ChEMBL document CHEMBL1146376, “Antiviral activity of berberine and related compounds against human cytomegalovirus” (Bioorg Med Chem Lett, 2007)
